ABHD5 PLIN5 PPI = ABHD5-PLIN5 protein interaction inhibition; Q00G26+Q8WTS1; Split G. princeps luciferase complementation, luminescence, 4 h; inhibition, % at 4 µM; hit rate 0.78% among 360,000; AID 602281;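 active means inhibition above the mean inhibition across every tested compound plus 3 SD, cut at about 22% in these data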;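 further: 0% = DMSO only wells and the 100% control is not disclosed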
Target sequence (Q00G26 whole entry, looked up): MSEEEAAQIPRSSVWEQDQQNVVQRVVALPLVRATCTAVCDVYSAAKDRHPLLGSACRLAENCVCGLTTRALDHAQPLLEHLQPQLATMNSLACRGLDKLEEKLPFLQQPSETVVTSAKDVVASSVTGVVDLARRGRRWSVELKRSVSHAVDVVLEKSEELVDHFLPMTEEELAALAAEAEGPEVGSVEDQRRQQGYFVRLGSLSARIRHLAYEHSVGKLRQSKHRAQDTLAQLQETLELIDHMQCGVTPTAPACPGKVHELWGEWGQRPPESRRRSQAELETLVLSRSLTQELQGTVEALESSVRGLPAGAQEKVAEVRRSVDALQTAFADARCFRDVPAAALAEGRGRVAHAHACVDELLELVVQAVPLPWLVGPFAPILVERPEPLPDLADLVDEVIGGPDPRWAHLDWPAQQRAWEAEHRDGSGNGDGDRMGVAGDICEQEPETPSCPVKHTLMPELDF
Target sequence (Q8WTS1 whole entry, looked up): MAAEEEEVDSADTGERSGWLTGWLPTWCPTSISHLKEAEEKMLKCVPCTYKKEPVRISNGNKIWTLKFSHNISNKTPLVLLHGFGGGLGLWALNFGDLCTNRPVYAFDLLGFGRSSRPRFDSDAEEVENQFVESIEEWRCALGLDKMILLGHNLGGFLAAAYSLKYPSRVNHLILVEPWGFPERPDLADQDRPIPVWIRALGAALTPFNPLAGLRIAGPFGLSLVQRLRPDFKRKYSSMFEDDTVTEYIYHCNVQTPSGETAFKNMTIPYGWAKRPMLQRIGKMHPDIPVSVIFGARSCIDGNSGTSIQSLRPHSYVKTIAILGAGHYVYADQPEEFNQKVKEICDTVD
Exocytosis inh = lytic granule exocytosis inhibition; TALL-104 LAMP-1 surface exposure, flow cytometry; cells stimulated with thapsigargin and PMA; hit rate 0.66% among 360,000; inhibition, % at 10 µM; AID 651702;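 active means inhibition above about 55%, limit read from the data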
Mdm2-MdmX inh = human Mdm2/MdmX binding inhibition; inhibition, % at 8 µM; SaOS-2 split-luciferase Mdm2/MdmX complementation, luminescence; hit rate 3% among 330,000; O15151+Q00987;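 active means inhibition of at least 50% at 8 µM in the primary screen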
UPR CHOP act = activators of apoptotic arm of unfolded protein response (CHOP) | CHO-CHOP luciferase reporter, UPR activation, luminescence; percent of tunicamycin response over DMSO baseline | activation, % at 10 µM | AID 449763 | hit rate 0.34% among 330,000;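 active means at 10 µM dose, activation of 40% or more, normalized to positive control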;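 further: 100% = tunicamycin at 10 µg/mL and 0% = DMSO alone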
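System: CHO-CHOP luciferase reporter cell line; amount: 500 cells/well; buffer or medium: F12 medium containing 10% fetal bovine serum; incubation: 6 h compound exposure at 37 °C after overnight seeding; measured by: luciferase luminescence after 10 min with Steady-Glo reagent; evaluation: % reporter activation, DMSO baseline versus tunicamycin full activation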
XBP1 UPR activ = activators of adaptive arm of unfolded protein response (XBP1); activation, % at 20 µM; CHO-XBP1 luciferase reporter, IRE1-XBP1 UPR activation, luminescence; percent of tunicamycin response, DMSO as zero; hit rate 0.33% among 330,000;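 active means versus positive control, 20 µM dose yields 30% or more activation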;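 further: 100% = tunicamycin at 10 µg/mL and 0% = DMSO only wells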
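incubation = overnight seeding at 37 °C, 6 h compound treatment at 37 °C | assay system = CHO-XBP1 cells stably carrying IRE1-XBP1-driven luciferase reporter | input = 1000 cells per well | detection = luciferase luminescence | dosing = single point, 20 µM final compound, 1% DMSO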
ABHD5-PLIN5 conf = confirmation of human ABHD5-PLIN5 interaction inhibitors; shares compounds with ABHD5 PLIN5 PPI; biochemical ABHD5-PLIN5 interaction, luminescence; inhibition, % at 4 µM; hit rate 67% among 2,200; in the data active means inhibition above about 23%;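 further: 0% = DMSO vehicle wells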
HNF4 counter = counter-screen for ABHD5-PLIN5 inhibitors: HNF4 split-luciferase; shares compounds with ABHD5 PLIN5 PPI; HNF4 dimerization, luminescence, biochemical; inhibition, % at 4 µM; hit rate 77% among 2,200; AID 651674;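 active means mean inhibition across replicate wells exceeding the computed hit threshold, cut at about 13% in these data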;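 further: light from luciferase halves that rejoin when HNF4 fusion proteins dimerize; 0% = DMSO only wells and the 100% control is not given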
* marks the source's active call; other numbers are inactive results. A selection: hits, their analogues and other compounds. The true share with any hit is near 4%.

What do the screens show for `CCN1c2ccccc2NC2N=C(OC)C(c3ccccc3)C21` (configuration not stated)?
ABHD5 PLIN5 PPI: 48*; Exocytosis inh: -2; Mdm2-MdmX inh: 44; UPR CHOP act: 2; XBP1 UPR activ: 0; ABHD5-PLIN5 conf: 5; HNF4 counter: 13*

What do the screens show for `COc1ccc2[nH]c3c(c(=O)c2c1)CCCC3`?
ABHD5 PLIN5 PPI: 7; Exocytosis inh: 4

How did Cc1cc(NC(=O)CSc2ccc3nnc(-c4ccc(Cl)cc4)n3n2)no1 do in these assays?
ABHD5 PLIN5 PPI: -2; Exocytosis inh: -1; Mdm2-MdmX inh: 27; UPR CHOP act: -2; XBP1 UPR activ: -2

What do the screens show for `CCC(C)NC(=O)Nc1ccc2c(c1)N(C)C(=O)c1ccccc1S2` (configuration not stated)?
ABHD5 PLIN5 PPI: 46*; Exocytosis inh: 0; Mdm2-MdmX inh: -9; UPR CHOP act: 1; XBP1 UPR activ: 0; ABHD5-PLIN5 conf: 60*; HNF4 counter: 0

How did Cc1nn(-c2ccccn2)c2nc(-c3cccs3)cc(C(=O)NCc3ccco3)c12 do in these assays?
ABHD5 PLIN5 PPI: 35*; Exocytosis inh: 0; Mdm2-MdmX inh: 20; UPR CHOP act: 2; XBP1 UPR activ: -1; ABHD5-PLIN5 conf: 14; HNF4 counter: 15*

Results for O=S(=O)(c1ccc(F)cc1)n1cnc2ccccc21 ?
ABHD5 PLIN5 PPI: 2; Exocytosis inh: -2; Mdm2-MdmX inh: 20; UPR CHOP act: -1; XBP1 UPR activ: -6

How did C/C(=N\NC(=O)c1ccc(Cl)cc1)c1ccc(Br)s1 do in these assays?
ABHD5 PLIN5 PPI: 0; Exocytosis inh: 0; Mdm2-MdmX inh: 48; UPR CHOP act: 2; XBP1 UPR activ: 6

How did Nc1nnnn1/N=C/C=C/c1ccccc1 do in these assays?
ABHD5 PLIN5 PPI: 3; Exocytosis inh: -2; Mdm2-MdmX inh: 1; UPR CHOP act: 4; XBP1 UPR activ: 2

How did COc1ccc(C(CNC(=O)COc2cc(C)ccc2Cl)N2CCCCC2)cc1 (configuration not stated) do in these assays?
ABHD5 PLIN5 PPI: 4; Exocytosis inh: -4; Mdm2-MdmX inh: 8; UPR CHOP act: 1; XBP1 UPR activ: 2

How did Cc1ccc(C)c(NC(=S)N2CCN(c3cccc(C(F)(F)F)c3)CC2)c1 do in these assays?
ABHD5 PLIN5 PPI: -6; Exocytosis inh: 7; Mdm2-MdmX inh: 16; UPR CHOP act: -1; XBP1 UPR activ: -3

What do the screens show for `COc1ccnc(-n2cccc2C=O)c1C#N`?
ABHD5 PLIN5 PPI: 0; Exocytosis inh: -4; Mdm2-MdmX inh: 13; UPR CHOP act: 0; XBP1 UPR activ: 0

Results for Cn1cccc1CNC1CCCC1 ?
ABHD5 PLIN5 PPI: -2; Exocytosis inh: -3; Mdm2-MdmX inh: 2; UPR CHOP act: -1; XBP1 UPR activ: -5

What do the screens show for `N#C/C(=C/c1ccc(N2CCOCC2)o1)c1nc2ccccc2[nH]1`?
ABHD5 PLIN5 PPI: 27*; Exocytosis inh: 2; Mdm2-MdmX inh: -137; UPR CHOP act: 0; XBP1 UPR activ: -5; ABHD5-PLIN5 conf: 32*; HNF4 counter: 50*

What do the screens show for `Nn1c(SCC(=O)N2CCOCC2)nnc1-c1cccnc1`?
ABHD5 PLIN5 PPI: -1; Exocytosis inh: 11; Mdm2-MdmX inh: -5; UPR CHOP act: 0; XBP1 UPR activ: -5

What do the screens show for `CC(=O)Nc1ccc(S(=O)(=O)N(C)CC(=O)OCC(=O)c2ccc3c(c2)NC(=O)CO3)cc1`?
ABHD5 PLIN5 PPI: -10; Exocytosis inh: 1; Mdm2-MdmX inh: 1; UPR CHOP act: -2; XBP1 UPR activ: 1

Results for CCOc1ccccc1OCCCC(=O)N1CCN(S(=O)(=O)c2ccc(Cl)cc2)CC1 ?
ABHD5 PLIN5 PPI: -2; Exocytosis inh: -2

What do the screens show for `CC(C)c1nc2oc3c(NCc4ccccn4)ncnc3c2c2c1COC(C)(C)C2`?
ABHD5 PLIN5 PPI: -5; Exocytosis inh: -2; Mdm2-MdmX inh: 8; UPR CHOP act: 0; XBP1 UPR activ: 3

How did CC1C/C(=C\c2cccnc2)C(=O)/C(=C/c2cccnc2)C1 (configuration not stated) do in these assays?
ABHD5 PLIN5 PPI: 91*; Exocytosis inh: 0; ABHD5-PLIN5 conf: 100*; HNF4 counter: 93*

Results for COc1cc(-c2cc(C(=O)Nc3ccc(N4CCOCC4)cc3)c3ccccc3n2)cc(OC)c1OC ?
ABHD5 PLIN5 PPI: 24*; Exocytosis inh: 2; Mdm2-MdmX inh: 32; UPR CHOP act: -1; XBP1 UPR activ: -1; ABHD5-PLIN5 conf: 8; HNF4 counter: 0

Results for COc1ccccc1-c1cc(SC)c(C#N)c(=O)o1 ?
ABHD5 PLIN5 PPI: 67*; Exocytosis inh: 17; Mdm2-MdmX inh: 49; UPR CHOP act: 23; XBP1 UPR activ: -1; ABHD5-PLIN5 conf: 89*; HNF4 counter: 93*

How did C=CCn1c(SCC(C)=O)nc2scc(-c3ccco3)c2c1=O do in these assays?
ABHD5 PLIN5 PPI: 34*; Exocytosis inh: -1; Mdm2-MdmX inh: 7; UPR CHOP act: 1; XBP1 UPR activ: -3; ABHD5-PLIN5 conf: 54*; HNF4 counter: 85*

How did O=C(COc1cccc(F)c1)Nc1nc(-c2ccccn2)cs1 do in these assays?
ABHD5 PLIN5 PPI: -5; Exocytosis inh: -4

Results for CC(=O)Cc1cc(O)c2ccccc2c1OC(=O)c1ccc(Br)cc1 ?
ABHD5 PLIN5 PPI: 73*; Exocytosis inh: 4; Mdm2-MdmX inh: 31; UPR CHOP act: -1; XBP1 UPR activ: -2; ABHD5-PLIN5 conf: 83*; HNF4 counter: 13*

Results for O=c1[nH]c(/C=C\c2cccc(O)c2)nc(O)c1[N+](=O)[O-] ?
ABHD5 PLIN5 PPI: 52*; Exocytosis inh: 0; Mdm2-MdmX inh: 11; UPR CHOP act: 0; XBP1 UPR activ: 0; ABHD5-PLIN5 conf: 52*; HNF4 counter: 43*

Results for COc1ccc(-c2nc(-c3ccccc3)c(-c3cc([N+](=O)[O-])ccc3C)[nH]2)cc1OC ?
ABHD5 PLIN5 PPI: -5; Exocytosis inh: -6; Mdm2-MdmX inh: 19; UPR CHOP act: 0; XBP1 UPR activ: -7

How did CSc1cccc(NC(=O)C(=O)NCc2ccccc2)c1 do in these assays?
ABHD5 PLIN5 PPI: 0; Exocytosis inh: -10; Mdm2-MdmX inh: 26; UPR CHOP act: 5; XBP1 UPR activ: 3

How did CCC1(C(=O)OC)NC(c2ccco2)C2C(=O)N(c3ccccc3)C(=O)C21 (configuration not stated) do in these assays?
ABHD5 PLIN5 PPI: 25*; Exocytosis inh: 1; Mdm2-MdmX inh: -6; UPR CHOP act: 1; XBP1 UPR activ: 0; ABHD5-PLIN5 conf: 11; HNF4 counter: 13*

What do the screens show for `O=C(/C=C/c1ccc(Br)cc1)c1ccc(NC(=O)c2ccco2)cc1`?
ABHD5 PLIN5 PPI: 29*; Exocytosis inh: -8; Mdm2-MdmX inh: 34; UPR CHOP act: 4; XBP1 UPR activ: 7; ABHD5-PLIN5 conf: 61*; HNF4 counter: 46*

Bioassay records (PubChem BioAssay)
